Reference: ChEMBL document CHEMBL5303300, “EUbOPEN Chemogenomics Library - Multiplex” (2023)
Several values for one entry are separate records, joined by “and”; a condition that tells them apart may be missing. Equal entries are not always repeated.

System: U2OS
Experiment: Multiplex assay against U2OS
Format: toxicity, cell-based
Settings: human, number of replicates 2
Procedure, shortened: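 Live cells carried four stains from seeding: Hoechst33342, BioTracker Green Microtubule Cytoskeleton Dye, MitoTracker Red and Annexin V Alexa Fluor 680. They were imaged on a CQ1 microscope at 37°C and 5% CO2 after compound addition. Using CellPathfinder machine-learning gating, cells were split into Hoechst high-intensity objects or normal cells, normal cells into healthy, pyknosed or fragmented nuclei, and pyknosed cells into mitotic or apoptotic; tubulin, mitochondrial-mass and membrane-permeability phenotypes are per cents of healthy-nucleus cells.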

[1] = 12 h, 1 µM, compound concentration 1 uM
[2] = 12 h, 10 µM, compound concentration 10 uM
[3] = 24 h, 1 µM, compound concentration 1 uM
[4] = 24 h, 10 µM, compound concentration 10 uM
[5] = 48 h, 1 µM, compound concentration 1 uM
[6] = 48 h, 10 µM, compound concentration 10 uM

## CCNc1ccc(-c2nn(-c3ccccc3C)c3c2C(C)Cc2nc(NC(=O)OC)sc2-3)cn1.O=C(O)C(F)(F)F (configuration not stated)
[1]
  Population Apoptotic (%): 72% and 80%
  Population Fragmented Nuclei (%): 14% and 11%
  Population Healthy Nuclei (%): 71% and 73%
  Population Hoechst High Intensity Objects (%): 0% and 1%
  Population Membrane Permeable-Phenotype (%): 5% and 2%
  Population Mitochondria Different-Phenotype (%): 5% and 4%
  Population Mitotic Cells (%): 27% and 20%
  Population Normal (%): 100% and 98%
  Population Pyknosed Nuclei (%): 14%
  Population Tubulin-Different-Phenotype (%): 55% and 24%
  Total Cell Count: 200 and 68
[2]
  Population Apoptotic (%): 83% and 88%
  Population Fragmented Nuclei (%): 32% and 18%
  Population Healthy Nuclei (%): 25% and 55%
  Population Hoechst High Intensity Objects (%): 0%
  Population Membrane Permeable-Phenotype (%): 28% and 25%
  Population Mitotic Cells (%): 16% and 11%
  Population Normal (%): 100% and 99%
  Population Pyknosed Nuclei (%): 42% and 25%
  Population Tubulin-Different-Phenotype (%): 57% and 88%
[3]
  Population Apoptotic (%): 84% and 75%
  Population Fragmented Nuclei (%): 14% and 6%
  Population Healthy Nuclei (%): 63% and 74%
  Population Hoechst High Intensity Objects (%): 0%
  Population Membrane Permeable-Phenotype (%): 2% and 8%
  Population Mitochondria Different-Phenotype (%): 9% and 2%
  Population Mitotic Cells (%): 15% and 25%
  Population Normal (%): 100%
  Population Pyknosed Nuclei (%): 21% and 19%
  Population Tubulin-Different-Phenotype (%): 58% and 34%
  Total Cell Count: 176 and 63
[4]
  Population Apoptotic (%): 72% and 89%
  Population Healthy Nuclei (%): 18% and 39%
  Population Hoechst High Intensity Objects (%): 0%
  Population Membrane Permeable-Phenotype (%): 14% and 32%
  Population Mitochondria Different-Phenotype (%): 28% and 63%
  Population Mitotic Cells (%): 27% and 10%
  Population Normal (%): 100% and 99%
  Population Pyknosed Nuclei (%): 29% and 45%
  Population Tubulin-Different-Phenotype (%): 42% and 83%
[5]
  Population Apoptotic (%): 72% and 80%
  Population Fragmented Nuclei (%): 9% and 7%
  Population Healthy Nuclei (%): 52% and 57%
  Population Hoechst High Intensity Objects (%): 0% and 1%
  Population Membrane Permeable-Phenotype (%): 6% and 7%
  Population Mitochondria Different-Phenotype (%): 9% and 2%
  Population Mitotic Cells (%): 27% and 20%
  Population Normal (%): 99% and 98%
  Population Pyknosed Nuclei (%): 37% and 35%
  Population Tubulin-Different-Phenotype (%): 69% and 25%
  Total Cell Count: 157 and 71
[6]
  Population Apoptotic (%): 90% and 93%
  Population Healthy Nuclei (%): 10% and 28%
  Population Hoechst High Intensity Objects (%): 0%
  Population Membrane Permeable-Phenotype (%): 66% and 43%
  Population Mitotic Cells (%): 10% and 6%
  Population Normal (%): 100% and 99%
  Population Pyknosed Nuclei (%): 33% and 61%
  Population Tubulin-Different-Phenotype (%): 100% and 84%

## CS(=O)(=O)c1ccc(C(=O)Nc2cc(F)cc(COc3ccc(Br)cc3CN3CC[C@H](O)C3)c2)c(Cl)c1.O=CO
[1]
  Population Healthy Nuclei (%): 64% and 82%
  Population Hoechst High Intensity Objects (%): 0%
  Population Mitotic Cells (%): 20% and 12%
  Population Pyknosed Nuclei (%): 8% and 13%
[2]
  Population Healthy Nuclei (%): 31% and 70%
  Population Hoechst High Intensity Objects (%): 0%
  Population Mitotic Cells (%): 44% and 57%
  Population Pyknosed Nuclei (%): 21% and 25%
[3]
  Population Healthy Nuclei (%): 82% and 53%
  Population Hoechst High Intensity Objects (%): 0%
  Population Mitotic Cells (%): 21% and 46%
  Population Pyknosed Nuclei (%): 15% and 20%
[4]
  Population Healthy Nuclei (%): 32% and 68%
  Population Hoechst High Intensity Objects (%): 0%
  Population Mitotic Cells (%): 20% and 26%
  Population Pyknosed Nuclei (%): 25% and 28%
[5]
  Population Healthy Nuclei (%): 57% and 85%
  Population Hoechst High Intensity Objects (%): 0%
  Population Mitotic Cells (%): 11% and 15%
  Population Pyknosed Nuclei (%): 18%
[6]
  Population Healthy Nuclei (%): 19% and 52%
  Population Hoechst High Intensity Objects (%): 0%
  Population Mitotic Cells (%): 12% and 9%
  Population Pyknosed Nuclei (%): 44% and 38%

## Cc1ccc(C(=O)Nc2cc(N3CCN(C)CC3)cc(C(F)(F)F)c2)cc1-n1cc(-c2cnn(C)c2C)nn1.Cl
[1]
  Population Apoptotic (%): 25% and 60%
  Population Healthy Nuclei (%): 70% and 79%
  Population Hoechst High Intensity Objects (%): 0%
  Population Membrane Permeable-Phenotype (%): 12% and 17%
  Population Mitotic Cells (%): 75% and 39%
  Population Normal (%): 100%
  Population Pyknosed Nuclei (%): 8% and 17%
  Population Tubulin-Different-Phenotype (%): 69% and 29%
[2]
  Population Apoptotic (%): 60% and 83%
  Population Healthy Nuclei (%): 69% and 51%
  Population Hoechst High Intensity Objects (%): 0%
  Population Membrane Permeable-Phenotype (%): 28% and 37%
  Population Mitochondria Different-Phenotype (%): 42% and 62%
  Population Mitotic Cells (%): 39% and 16%
  Population Normal (%): 100%
  Population Pyknosed Nuclei (%): 24% and 19%
  Population Tubulin-Different-Phenotype (%): 86% and 87%
[3]
  Population Apoptotic (%): 31% and 70%
  Population Healthy Nuclei (%): 55% and 73%
  Population Hoechst High Intensity Objects (%): 0%
  Population Membrane Permeable-Phenotype (%): 0% and 9%
  Population Mitotic Cells (%): 68% and 29%
  Population Normal (%): 100%
  Population Pyknosed Nuclei (%): 27% and 24%
  Population Tubulin-Different-Phenotype (%): 68% and 44%
  Total Cell Count: 69 and 193
[4]
  Population Apoptotic (%): 85%
  Population Fragmented Nuclei (%): 28% and 10%
  Population Healthy Nuclei (%): 46% and 50%
  Population Hoechst High Intensity Objects (%): 3% and 0%
  Population Membrane Permeable-Phenotype (%): 23% and 42%
  Population Mitochondria Different-Phenotype (%): 38% and 55%
  Population Mitotic Cells (%): 14%
  Population Normal (%): 96% and 99%
  Population Pyknosed Nuclei (%): 25% and 38%
  Population Tubulin-Different-Phenotype (%): 69% and 89%
[5]
  Population Apoptotic (%): 69% and 75%
  Population Fragmented Nuclei (%): 9% and 3%
  Population Healthy Nuclei (%): 65% and 72%
  Population Hoechst High Intensity Objects (%): 0%
  Population Membrane Permeable-Phenotype (%): 4% and 8%
  Population Mitotic Cells (%): 30% and 24%
  Population Normal (%): 100% and 99%
  Population Pyknosed Nuclei (%): 24%
  Population Tubulin-Different-Phenotype (%): 72% and 41%
[6]
  Population Apoptotic (%): 92% and 100%
  Population Healthy Nuclei (%): 21% and 26%
  Population Hoechst High Intensity Objects (%): 0%
  Population Membrane Permeable-Phenotype (%): 52% and 22%
  Population Mitochondria Different-Phenotype (%): 63% and 55%
  Population Mitotic Cells (%): 7% and 0%
  Population Normal (%): 99% and 100%
  Population Pyknosed Nuclei (%): 67% and 38%
  Population Tubulin-Different-Phenotype (%): 86% and 66%

## CCCN(CCc1cccs1)[C@H]1CCc2c(O)cccc2C1 [ROTIGOTINE]
[1]
  Population Apoptotic (%): 46% and 66%
  Population Fragmented Nuclei (%): 6% and 13%
  Population Healthy Nuclei (%): 84% and 76%
  Population Hoechst High Intensity Objects (%): 0%
  Population Mitochondria Different-Phenotype (%): 0%
  Population Mitotic Cells (%): 53% and 33%
  Population Normal (%): 100%
  Population Pyknosed Nuclei (%): 9% and 10%
  Population Tubulin-Different-Phenotype (%): 86% and 34%
  Total Cell Count: 30
[2]
  Population Apoptotic (%): 62% and 50%
  Population Healthy Nuclei (%): 84% and 60%
  Population Hoechst High Intensity Objects (%): 0%
  Population Membrane Permeable-Phenotype (%): 4% and 13%
  Population Mitochondria Different-Phenotype (%): 1% and 0%
  Population Mitotic Cells (%): 37% and 50%
  Population Normal (%): 100%
  Population Pyknosed Nuclei (%): 11% and 15%
[3]
  Population Apoptotic (%): 57% and 80%
  Population Fragmented Nuclei (%): 1% and 6%
  Population Healthy Nuclei (%): 89% and 82%
  Population Hoechst High Intensity Objects (%): 0%
  Population Membrane Permeable-Phenotype (%): 2%
  Population Mitochondria Different-Phenotype (%): 0%
  Population Mitotic Cells (%): 42% and 20%
  Population Normal (%): 100%
  Population Pyknosed Nuclei (%): 8% and 10%
  Population Tubulin-Different-Phenotype (%): 88% and 39%
[4]
  Population Apoptotic (%): 48% and 66%
  Population Healthy Nuclei (%): 83% and 75%
  Population Hoechst High Intensity Objects (%): 0%
  Population Membrane Permeable-Phenotype (%): 0% and 9%
  Population Mitochondria Different-Phenotype (%): 1% and 2%
  Population Mitotic Cells (%): 51% and 33%
  Population Normal (%): 100%
  Population Pyknosed Nuclei (%): 13% and 10%
  Population Tubulin-Different-Phenotype (%): 62% and 46%
[5]
  Population Apoptotic (%): 35% and 83%
  Population Healthy Nuclei (%): 90% and 76%
  Population Hoechst High Intensity Objects (%): 0% and 1%
  Population Membrane Permeable-Phenotype (%): 1% and 6%
  Population Mitochondria Different-Phenotype (%): 0% and 4%
  Population Normal (%): 99% and 98%
  Population Pyknosed Nuclei (%): 6% and 9%
  Population Tubulin-Different-Phenotype (%): 93% and 35%
[6]
  Population Apoptotic (%): 66% and 57%
  Population Fragmented Nuclei (%): 8% and 2%
  Population Healthy Nuclei (%): 75% and 90%
  Population Hoechst High Intensity Objects (%): 0%
  Population Membrane Permeable-Phenotype (%): 6% and 1%
  Population Mitochondria Different-Phenotype (%): 3% and 0%
  Population Mitotic Cells (%): 33% and 42%
  Population Normal (%): 100% and 99%
  Population Pyknosed Nuclei (%): 15% and 6%
  Population Tubulin-Different-Phenotype (%): 62% and 78%

## COc1cc(OC)cc(C(=O)NNC(=O)Nc2cccc3ccccc23)c1
[1]
  Population Apoptotic (%): 66% and 60%
  Population Healthy Nuclei (%): 65% and 85%
  Population Hoechst High Intensity Objects (%): 0%
  Population Membrane Permeable-Phenotype (%): 7% and 3%
  Population Mitochondria Different-Phenotype (%): 0%
  Population Mitotic Cells (%): 33% and 39%
  Population Normal (%): 100%
  Population Pyknosed Nuclei (%): 15% and 11%
  Population Tubulin-Different-Phenotype (%): 53% and 88%
[2]
  Population Healthy Nuclei (%): 80% and 64%
  Population Hoechst High Intensity Objects (%): 0%
  Population Membrane Permeable-Phenotype (%): 0% and 5%
  Population Mitochondria Different-Phenotype (%): 0%
  Population Mitotic Cells (%): 57% and 90%
  Population Normal (%): 100%
  Population Pyknosed Nuclei (%): 15% and 19%
  Population Tubulin-Different-Phenotype (%): 71% and 38%
[3]
  Population Apoptotic (%): 51% and 100%
  Population Fragmented Nuclei (%): 4% and 12%
  Population Healthy Nuclei (%): 83% and 79%
  Population Hoechst High Intensity Objects (%): 0%
  Population Membrane Permeable-Phenotype (%): 2% and 0%
  Population Mitochondria Different-Phenotype (%): 0%
  Population Normal (%): 99% and 100%
  Population Pyknosed Nuclei (%): 11% and 8%
  Population Tubulin-Different-Phenotype (%): 89% and 36%
[4]
  Population Apoptotic (%): 34% and 30%
  Population Fragmented Nuclei (%): 5% and 6%
  Population Healthy Nuclei (%): 83% and 73%
  Population Hoechst High Intensity Objects (%): 0%
  Population Membrane Permeable-Phenotype (%): 0% and 4%
  Population Mitochondria Different-Phenotype (%): 0% and 4%
  Population Mitotic Cells (%): 65% and 69%
  Population Normal (%): 100%
  Population Pyknosed Nuclei (%): 11% and 20%
  Population Tubulin-Different-Phenotype (%): 81% and 50%
[5]
  Population Apoptotic (%): 64% and 50%
  Population Fragmented Nuclei (%): 3% and 6%
  Population Healthy Nuclei (%): 88% and 85%
  Population Hoechst High Intensity Objects (%): 0%
  Population Membrane Permeable-Phenotype (%): 0% and 4%
  Population Mitochondria Different-Phenotype (%): 0% and 4%
  Population Mitotic Cells (%): 35% and 50%
  Population Normal (%): 100%
  Population Pyknosed Nuclei (%): 7% and 8%
  Population Tubulin-Different-Phenotype (%): 92% and 47%
[6]
  Population Apoptotic (%): 60% and 63%
  Population Fragmented Nuclei (%): 5% and 2%
  Population Healthy Nuclei (%): 68% and 90%
  Population Hoechst High Intensity Objects (%): 2% and 0%
  Population Membrane Permeable-Phenotype (%): 3% and 1%
  Population Mitochondria Different-Phenotype (%): 4% and 0%
  Population Mitotic Cells (%): 39% and 36%
  Population Normal (%): 97% and 100%
  Population Tubulin-Different-Phenotype (%): 52% and 84%
